Experiments:
Rattus norvegicus [1] = organism: Rattus norvegicus; assay: Antiallergic activity against IgE-mediated passive cutaneous anaphylaxis (PCA) in rats; assay type: functional
In short: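 Female Sprague–Dawley rats (90–125 g), fasted overnight, were sensitized with id injections of graded concentrations of IgE against egg albumin. Compound was given orally at 100 mg (base)/kg in 0.5% gum tragacanth to 4 rats, 1 h before challenge. Skin bluing diameters were read 30 min later, and the shift of the antibody dose-response curve to the right was expressed in multiples of antibody concentration.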

Rattus norvegicus [2] = organism: Rattus norvegicus; assay: Antiallergic potency against IgE-mediated passive cutaneous anaphylaxis (PCA) in rats; assay type: functional
In short: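 Multiple-dose oral tests were run alongside aminophylline in female Sprague–Dawley rats (90–125 g). Bluing diameters were recorded 30 min after challenge, and activity was taken as the rightward shift of the antibody dose-response curve.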

SMILES	PCA shift (Rattus norvegicus [1])	Potency (Rattus norvegicus [2])
CCNC(=O)Nc1ccnc(-c2cccnc2)n1	>10	4.8
CC(=O)C(=CNc1ccnc(-c2ccncc2)n1)C(C)=O	5.6	
COC(=O)C(/C=N/c1ccnc(-c2cccnc2)n1)=C(\O)OC	>10	2.9
CCO/C(O)=C(\C=N\c1ccnc(-c2ccncc2)n1)C(C)=O	2.9	
CCOC(=O)C(/C=N/c1ccnc(-c2cccnc2)n1)=C(\O)OCC	>10	0.8
CN(C(=O)NC(C)(C)C)c1ccnc(-c2ccncc2)n1	4	
CC(C)(C)C(=O)Nc1ccnc(-c2ccncc2)n1	4.2	
CC(C)CC(=O)Nc1ccnc(-c2ccncc2)n1	5	
CCCCNC(=O)Nc1ccnc(-c2ccncc2)n1	>10	2.4
CC1(C)OC(=O)C(/C=N/c2ccnc(-c3ccncc3)n2)=C(O)O1	2.2	
CN(C)c1ccnc(-c2ccncc2)n1	1.5	
Cc1cc(O)nc(-c2ccncc2)n1	2.8	
Cc1cnc(-c2ccncc2)nc1NC(=O)NC(C)(C)C	3.5	
Nc1ccnc(-c2cc[n+]([O-])cc2)n1	3.8	
CCNc1ccnc(-c2ccncc2)n1	8.4	
NC(=O)Nc1ccnc(-c2ccncc2)n1	4.8	
CCCCOC(=O)Nc1ccnc(-c2ccncc2)n1	3	
Nc1ccnc(-c2cccnc2)n1	4.2	
CCCNC(=O)Nc1ccnc(-c2ccncc2)n1	>10	
CC(C)(C)NC(=O)Nc1ccnc(-c2ccccn2)n1	4.5	

SMILES	PCA shift (Rattus norvegicus [1])	Potency (Rattus norvegicus [2])
CC(=O)Nc1ccnc(-c2ccncc2)n1	1.7	
CC(C)(C)NC(=O)Nc1ccnc(-c2cccnc2)n1	5.8	
CCO/C(O)=C(C#N)\C=N\c1ccnc(-c2ccncc2)n1	9.4	
CC(C)NC(=O)Nc1ccnc(-c2ccncc2)n1	>10	2.4
CC(C)(C)CC(=O)Nc1ccnc(-c2ccncc2)n1	2.2	
CCO/C(O)=C(C#N)\C(C)=N\c1ccnc(-c2ccncc2)n1	5	
CCCCNc1ccnc(-c2ccncc2)n1	7.6	
CCNC(=O)Nc1ccnc(-c2ccncc2)n1	>10	7
CCCCNC(=O)Nc1ccnc(-c2cccnc2)n1	8.5	
CCN(CC)C(=O)Nc1ccnc(-c2ccncc2)n1	8.9	
CC(C)C(=O)Nc1ccnc(-c2ccncc2)n1	2.3	
CC(C)NC(=O)Nc1ccnc(-c2cccnc2)n1	>10	1.6
CC(C)(C)NC(=O)Nc1ccnc(-c2cc[n+]([O-])cc2)n1	1.5	
CC(C)(C)NC(=O)Nc1ccnc(-c2ccncc2)n1	>10	3.9
Nc1ccnc(-c2ccccn2)n1	2.5	
CC(C)(C)Nc1ccnc(-c2ccncc2)n1	1.5	
CC(C)(C)OC(=O)Nc1ccnc(-c2ccncc2)n1	1.6	
CCN(CC)c1cc(C)nc(-c2ccncc2)n1.Cl.Cl	2.2	
Cc1cc(N(C)C)nc(-c2ccncc2)n1.Cl.Cl	5	
CCCCN(C(=O)NC(C)C)c1ccnc(-c2ccncc2)n1.CS(=O)(=O)O.CS(=O)(=O)O	4.2	

SMILES	PCA shift (Rattus norvegicus [1])	Potency (Rattus norvegicus [2])
CCC(CC)NC(=O)Nc1ccnc(-c2ccncc2)n1.CS(=O)(=O)O.CS(=O)(=O)O	6.4	
CS(=O)(=O)O.CS(=O)(=O)O.Cc1cc(NN)nc(-c2ccncc2)n1	2	
CC(C)NC(=O)Nc1ccnc(-c2cc[n+]([O-])cc2)n1.CS(=O)(=O)O.CS(=O)(=O)O	5.4	1.8
CCOC(=O)C(/C=N/c1ccnc(-c2ccccn2)n1)=C(\O)OCC.CS(=O)(=O)O	4.1	
Cc1cc(N(CCO)CCO)nc(-c2ccncc2)n1	6.3	
CNC(=O)Nc1ccnc(-c2ccncc2)n1	>10	3.8
CC(C)(CO)NC(=O)Nc1ccnc(-c2ccncc2)n1	>10	1
Nc1ccnc(-c2ccncc2)n1	8.6	
CCOC(=O)C(/C=N/c1cc(C)nc(-c2ccncc2)n1)=C(/O)OCC	7.8	
CCCCCC(=O)Nc1ccnc(-c2ccncc2)n1	7	
CC(C)(C)CNC(=O)Nc1ccnc(-c2ccncc2)n1	2.2	
CNc1ccnc(-c2ccncc2)n1	7.4	
CCOC(=O)C(/C=N/c1ccnc(-c2ccncc2)n1)=C(\O)OCC	>10	2.4
CNc1cc(C)nc(-c2ccncc2)n1	4.9	
Cc1cc(Cl)nc(-c2ccncc2)n1	1.4	
COC(=O)C(/C=N/c1ccnc(-c2ccncc2)n1)=C(\O)OC	>10	5.8
CC(C)Nc1ccnc(-c2ccncc2)n1	9	
Cc1cc(NC(=O)NC(C)(C)C)nc(-c2ccncc2)n1	3.2	
CC(C)NC(=O)N(C)c1ccnc(-c2ccncc2)n1	>10	
Cc1cc(N)nc(-c2ccncc2)n1	10.2	

From ChEMBL document CHEMBL1122094, “Novel orally active inhibitors of passive cutaneous anaphylaxis in rats: N-[2-(4-pyridinyl)-4-pyrimidinyl]ureas and dialkyl [[[2-(4-pyridinyl)-4-pyrimidinyl]amino]methylene]malonates” (1982)
